The results in this text go back to ChEMBL document CHEMBL4261598, “Synthesis of novel mono and bis nitric oxide donors with high cytocompatibility and release activity” (Bioorg Med Chem Lett, 2018).

Active and inactive are the calls of the source. The calls are words filed in the database; no cut-off is given here.

Data set [1] has as its system VSMC. Description: Induction of NO release in human VSMC assessed as intracellular S-nitrosothiol level at 100 uM after 1 hr by fluorimetric method. It is filed as functional. The procedure, abridged: (§1)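 HVSMC seeded in 6-well plates 48 h before, then incubated 1 h at 37°C with compound (mono-amidoximes and GSNO reference 100 µM, bis-amidoxime 50 µM); controls PBS with 0.1% DMSO. Cells washed and lysed, then RSNO and nitrite quantified immediately by fluorometric 2,3-diaminonaphthalene/N2O3 assay giving naphthotriazole (ex 375, em 415 nm). Mean ± SEM, three independent experiments.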

In a further data set the test system is Liver. Description: Induction of NO release in rat liver microsomes assessed as nitrite levels after 10 mins in presence of NADPH and dioxygen by Griess assay. It is filed as functional. To be noted: microsome. The procedure, abridged:
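Amidoximes incubated 10 min with rat liver microsomes and NADPH; supernatant nitrite quantified by Griess assay, expressed as nmol NO2-/mg P450. Background from controls lacking microsomes, amidoxime or NADPH, or with parent nitrile, was subtracted. 4-Chlorobenzamidoxime served as reference. Mean ± SEM of three to five independent experiments.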
In general terms: Microsomes from liver hold many membrane-bound enzymes, among them those of drug oxidation.

Data set [2] deals with VSMC. Description: Induction of NO release in human VSMC assessed as intracellular S-nitrosothiol level at 50 uM after 1 hr by fluorimetric method. Format: functional. The procedure, abridged: as §1
In data set [3] the test system is VSMC. Description: (§2) Cytotoxicity against human VSMC assessed as cell viability at 100 uM after 24 hrs by MTT assay. Format: cell-based. The following applies: vsmc, 24 h, 100 µM. The procedure, abridged: (§3)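 Human vascular smooth muscle cells incubated 24 h with amidoximes over 0.001 to 100 µM; viability measured (method in Supporting Information). Mean ± SEM of three to four tests, two-way ANOVA.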
(In general: Formazan colour is commonly taken as a measure of viable cells.)

A short description of data set [4]: as §2. Format: cell-based. To be noted: VSMC cells, read-out: Activity. The procedure, abridged: as §3

Turning to `N/C(=N\O)c1ccc(Cl)cc1`, the values for the Activity in the data set on VSMC [1] and in the data set on Liver were 0.03 µM and 1.3 nmol/mg, respectively.
As to `N/C(CCCCOc1ccc(/C(N)=N/O)cc1)=N\O`, the Activity with VSMC [2] is 0.17 µM; with VSMC [3] it was “Non-Toxic”. In addition, in the data set on Liver, the result was Active.
Take `N/C(CCCCOc1ccccc1)=N\O`: the outcome in the data set on Liver was Active. Moreover, in the data set with VSMC [3], the Activity entry was “Non-Toxic”.
Turning to `COc1ccc(C(=N)NO)cc1`, the Activity in the data set with VSMC [1] is 0.21 µM; in the data set with Liver, 1.5 nmol/mg; with VSMC [3], “Non-Toxic”.
As for `N[C@@H](CCC(=O)N[C@@H](CSN=O)C(=O)NCC(=O)O)C(=O)O`, the result in the data set with VSMC [1] was Active.
On to `N/C(=N\O)c1ccc(O)cc1`, for which the values for the Activity with VSMC [1] and in the data set on Liver were 0.2 µM and 2.4 nmol/mg, respectively. Also, the viability at 24 h, 100 µM in data set [4] came to 74.7%.
